A selection: hits, their analogues and other compounds. The true share with any hit is near 1.8%.
HTRA1 inh: HTRA1 serine protease inhibitors, primary screen, biochemical, fluorescence polarization, HTS; AID 504803, 2011; inhibition, % at 5.96 µM; 340,000 tested, 0.5% active; recombinant HTRA1, FP-rhodamine activity-based probe; Q92743; in the data active means inhibition above about 36%;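 further: 0% = enzyme with DMSO and 100% = wells lacking enzyme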
TCR-CD3 inh: inhibitors of human TCR-CD3 interaction, primary screen, biochemical, fluorescence, TAMRA-labeled TCR probe | inhibition, % at 9.4 µM | 360,000 tested, 0.37% active | AID 651800, 2012;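 further: recombinant mutant TCR 2C K166C tagged with TAMRA read by polarization; 0% = receptor in buffer alone and 100% = receptor with positive control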
Tn6 DDE FP: inhibitors of Tn6 peptide binding to fibrin DD(E), primary screen, biochemical, fluorescence polarization, human fibrin, Tn6 probe; Fibrinogen beta chain (Homo sapiens), P02675; Fibrin DD(E) TRITC-Tn6 fluorescence polarization displacement; inhibition, % at 8.3 µM; 370,000 tested, 0.21% active; AID 720509, 2013;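 active means inhibition above a per-campaign cutoff: mean of compounds within control limits plus 3 SD, cut at about 15% in these data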;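 further: 0% = median of all compound wells on the plate and 100% = blocking peptide control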
DDE Tn7 FP inh: inhibitors of Tn7 peptide binding to fibrin DD(E), primary screen, biochemical, fluorescence polarization, human fibrin, Tn7 probe. Fibrinogen beta chain (Homo sapiens), P02675. 370,000 tested, 0.13% active. FP displacement of FITC-Tn7 peptide from fibrin DD(E); 0% = median of compound wells per plate. inhibition, % at 8.3 µM. AID 720508, 2013;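 active means inhibition above the mean of compounds falling within the control limits plus 3 SD of them, cut at about 14% in these data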;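 further: 0% = plate median of compound wells and 100% = 10 µM Aha-Tn7 peptide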
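Assay system: human fibrin DD(E). Input: DD(E) 2 µM final. Medium: Tris buffer with calcium and detergent, pH 7.8. Compound dosing: single point at 8.3 µM. Timing: 10 min plus 3 h, room temperature. Technique: fluorescence polarization of the labelled Tn7 tracer. Read-out: percent inhibition. Replicates: singlicate testing.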
ABHD4 inh: ABHD4 inhibitors, primary screen, biochemical, fluorescence polarization, mouse; (Lyso)-N-acylphosphatidylethanolamine lipase (Mus musculus), Q8VD66; purified mABHD4, FP-Rh probe fluorescence polarization; inhibition, % at 8.92 µM; 370,000 tested, 0.54% active; AID 720543, 2013;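 active means inhibition exceeding the mean over every tested compound plus 3 SD, cut at about 30% in these data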;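 further: 0% = plate median of compound wells and 100% = S159A mutant with DMSO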
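Test system: mouse ABHD4 enzyme, wild type. Reagent: FP-Rh fluorescent activity-based probe, added after compound pre-incubation. Timing: pre-incubation 45 min, probe exposure 60 min, at 25 °C. Technique: FP readout, ex 525 nm / em 598 nm. Benchmarks: high control S159A mutant with DMSO, low control median of compound wells.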
SIAE inh: human SIAE inhibitors, primary screen, biochemical, fluorescence polarization, FP-Rh probe, 1536-well HTS; Sialate O-acetylesterase (Homo sapiens), Q9HAT2; SIAE FP-Rh probe binding; inhibition, % at 9.66 µM; 370,000 tested, 0.69% active; AID 1053197, 2014;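 active means inhibition above a cutoff: mean of compounds within the control limits plus 3 SD of those, cut at about 17% in these data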;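 further: 0% = plate median of compound wells and 100% = probe without SIAE protein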
Target sequence (Q9HAT2 whole entry, looked up): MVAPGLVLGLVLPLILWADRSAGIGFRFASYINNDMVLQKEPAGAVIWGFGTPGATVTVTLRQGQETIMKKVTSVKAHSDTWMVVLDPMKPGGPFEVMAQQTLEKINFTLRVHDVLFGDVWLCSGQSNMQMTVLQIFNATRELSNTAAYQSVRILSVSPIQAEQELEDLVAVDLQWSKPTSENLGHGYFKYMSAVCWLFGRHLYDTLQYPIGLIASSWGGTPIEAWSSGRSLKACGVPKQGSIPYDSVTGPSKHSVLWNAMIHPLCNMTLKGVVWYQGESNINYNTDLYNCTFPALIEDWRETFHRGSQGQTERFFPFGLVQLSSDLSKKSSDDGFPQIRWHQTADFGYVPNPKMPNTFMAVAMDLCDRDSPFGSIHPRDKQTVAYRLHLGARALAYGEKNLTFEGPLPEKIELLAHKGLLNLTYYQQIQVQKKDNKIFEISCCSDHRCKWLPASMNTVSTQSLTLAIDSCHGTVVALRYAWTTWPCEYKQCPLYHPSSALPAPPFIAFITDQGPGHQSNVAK
HTRA1 inh conf: HTRA1 protease inhibitors, retest, confirmation, biochemical, fluorescence polarization | shares compounds with HTRA1 inh | recombinant HTRA1, FP-rhodamine activity-based probe | inhibition, % at 5.96 µM | 1,600 tested, 66% active;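 active means mean inhibition over three repeats above a set limit taken from the earlier primary screen, cut at about 37% in these data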;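 further: 0% = HTRA1 with DMSO and 100% = wells lacking HTRA1; inhibitors block probe binding so polarization drops and inhibition rises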
BSA TAMRA ctr: compounds interfering with TAMRA-BSA probe, counter-screen for TCR-CD3 interaction inhibitor project, biochemical, fluorescence, TAMRA-labeled BSA | shares compounds with TCR-CD3 inh | 1,200 tested, 10% active | TAMRA-labeled BSA probe fluorescence counterscreen | inhibition, % at 9.4 µM; in the data active means inhibition above about 23%;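 further: 0% = buffer low control and 100% = reference high control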
TCR-CD3 conf: TCR-CD3 interaction inhibitors, retest, confirmation, biochemical, fluorescence, TAMRA-labeled TCR probe | shares compounds with TCR-CD3 inh | TAMRA-labeled TCR probe fluorescence binding assay | inhibition, % at 9.4 µM | 1,200 tested, 48% active
mABHD4 conf: ABHD4 inhibitors, retest, confirmation, biochemical, fluorescence polarization, mouse; shares compounds with ABHD4 inh; purified mABHD4, FP-Rh probe fluorescence polarization; inhibition, % at 8.92 µM; 1,800 tested, 55% active; AID 720658, 2013;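 active means mean inhibition across replicates above the hit cutoff set in the primary screen, cut at about 30% in these data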;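 further: 0% = wild-type ABHD4 with DMSO and 100% = catalytically dead S159A mutant with DMSO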
Numbers without * were called inactive; / = not tested or not shown; + = active, no number. Unless noted, no stated cut-off is given here; in the data, active means inhibition above about 19%; inactive means the rest.

SMILES	HTRA1 inh	TCR-CD3 inh	Tn6 DDE FP	DDE Tn7 FP inh	ABHD4 inh	SIAE inh	HTRA1 inh conf	BSA TAMRA ctr	TCR-CD3 conf	mABHD4 conf
O=C(O)c1ccccc1NS(=O)(=O)c1ccc(NNC(=S)Nc2ccc(OC(F)F)cc2)c([N+](=O)[O-])c1	67*	2	-19	3	72*	8	118*	/	/	140*
CCOC(=O)[C@@]12CN(C(=O)OC(C)(C)C)CC=C1N(Cc1ccc(OC)cc1)C(=O)[C@H]2CC(=O)NCCc1ccccc1OC	/	/	-5	4	1	7	/	/	/	/
O=C1/C(=C/c2ccc(Cl)cc2)SC(=S)N1CCC(=O)N1CCCCC1CCO (stereo not drawn)	-29	9	-5	6	-5	0	/	/	/	/
Cc1ccc(NCc2nnc(SCC(=O)O)n2-c2ccc(C)cc2)cc1	4	-3	1	2	2	3	/	/	/	/
C=CCn1c(SCC(=O)c2ccc(O)c(O)c2)nnc1-c1ccc(OC)cc1	56*	10	-6	7	38*	15	79*	/	/	13
CCOC(=O)Cc1c(Sc2ccccc2)c2cc(C)ccc2n1C	-9	-4	0	2	2	-1	/	/	/	/
Cc1cc(/C=N/Nc2ccc([N+](=O)[O-])cn2)c(C)n1-c1ccc(C(=O)O)cc1	41*	3	1	-2	41*	17	12	/	/	59*
O=c1cc2c(=O)oc3cc(O)c(O)oc3c2c(O)c1O	47*	26*	10	-13	42*	12	38*	-19	19*	34*
CC1CCCCC1NC(=O)COC(=O)c1c2c(nc3ccccc13)/C(=C/c1ccco1)CC2 (stereo not drawn)	81*	10	0	-3	38*	17	23	/	/	20
CCC(=O)Nc1ccc(Cl)cc1C(=O)c1ccc[nH]1	/	/	-3	2	-11	0	/	/	/	/
O=c1cc(-c2ccccc2)oc2cc(O)c(O)c(O)c12	80*	38*	0	-1	52*	17	85*	-13	24*	37*
COc1cc(/C=N\NC(=O)C2COc3ccccc3O2)cc(OC)c1O (stereo not drawn)	-3	2	-3	5	6	6	/	/	/	/
COc1ccccc1NS(=O)(=O)c1ccc(C)c(C(N)=O)c1	6	2	2	-1	9	-3	/	/	/	/
COc1ccc(Nc2c([N+](=O)[O-])ccc3c2=NC2(CCCCC2)N=3)cc1	55*	-5	-1	4	31*	5	52*	/	/	40*
Oc1c(I)cc(I)c2cccnc12	72*	6	-5	-3	33*	34*	66*	/	/	29
O=C1c2cc(O)cc(O)c2C(=O)c2c1cc(O)c([C@@H](CO)CCO)c2O	39*	6	-12	-7	56*	10	20	/	/	51*
